Screening results from PubChem.
Most compounds without a hit are left out; they make up all but 3% or so of the library.
SIRT5 block – SIRT5 desuccinylase inhibitors, primary screen, biochemical, fluorescence imaging, single point, set 5 | NAD-dependent protein deacylase sirtuin-5, mitochondrial (Homo sapiens), Q9NXA8 | Purified SirT5, succinyl-peptide AMC, trypsin-coupled fluorescence | inhibition, % at 15 µM | 1.1% of 330,000 active; in the data active = inhibition above about 15%
Target sequence (Q9NXA8 whole entry, looked up): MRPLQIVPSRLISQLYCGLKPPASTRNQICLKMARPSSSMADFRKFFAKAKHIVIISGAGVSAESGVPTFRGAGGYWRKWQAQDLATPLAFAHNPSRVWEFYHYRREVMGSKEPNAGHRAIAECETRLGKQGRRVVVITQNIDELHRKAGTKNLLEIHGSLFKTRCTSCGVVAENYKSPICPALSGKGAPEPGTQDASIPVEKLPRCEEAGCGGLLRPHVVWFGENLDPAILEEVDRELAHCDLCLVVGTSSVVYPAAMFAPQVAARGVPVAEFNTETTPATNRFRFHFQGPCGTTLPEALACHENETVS
Ecoli rRNA inh – reduced GFP signal of wild-type E. coli, primary screen, bacterial rRNA inhibitor project, GFP/RFP fluorescence, OD600, single point. 1.6% of 350,000 active. GFP signal change (wild-type ribosome), % (no concentration beside the values). AID 720706, 2013. E. coli WT GFP vs humanized-ribosome RFP mutants, 24 h; stronger effect = lower value; DMSO median 0, no signal -100;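 active = significant combined selectivity score with lowered wild-type GFP, culture density cut under 30%, mutant RFP and density less affected; inactive = any of these conditions unmet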
S100A4 inh HTS – inhibitors of S100A4-myosin IIA peptide binding, primary screen, biochemical, fluorescence polarization, TAMRA-MyoIIA peptide; inhibition, % at 10.7 µM; 0.14% of 360,000 active; Protein S100-A4 (Homo sapiens), P26447; AID 652163, 2013;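 active = mean inhibition of at least 70% across replicates, with every replicate also reaching that level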
Target sequence (P26447 whole entry, looked up): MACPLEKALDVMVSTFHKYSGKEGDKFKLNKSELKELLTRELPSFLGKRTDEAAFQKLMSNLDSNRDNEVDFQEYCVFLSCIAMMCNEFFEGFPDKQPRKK
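Material: S100A4 monomer protein | Medium: HEPES pH 7.2 with CaCl2, KCl, NaCl, DTT, Triton | Reagent: Labelled myosin peptide probe, 5 nM | Doses: One dose per compound | Times: 5 min incubation before reading | Benchmarks: Neutral control DMSO, positive control TFP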
C2C12 statin – suppressors of statin myotoxicity in C2C12 myotubes, primary screen, cell-based, single point, plate reader | C2C12 myotubes + simvastatin, ATP luminescence, 48 h; scaled: DMSO 0, geranylgeraniol control 100 | rescue of ATP level, % at 7.49 µM | 0.78% of 330,000 active | AID 602340, 2012;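 active = mean ATP rescue above about 67%, or every replicate alone reaching that limit, limit read from the data, passing the limit was not always enough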;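 note: myotubes were challenged with 10 µM simvastatin during compound exposure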
PGC1a acetyl inh – inhibitors of PGC1a acetylation signal, primary screen, cell-based, U2OS, AlphaScreen, inhibitor mode; AlphaScreen anti-acetyl-lysine; with virally co-expressed GCN5 acetyltransferase; inhibition, % at 15.6 µM; 0.17% of 350,000 active; AID 651687, 2012;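 active = every replicate shows inhibition of at least 40%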;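 note: 0% = neutral control wells and 100% = positive control wells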
Cneo AK release – Cryptococcus neoformans cell lysis inducers, primary screen, AK release luminescence, single concentration; C. neoformans lysis, adenylate kinase release luminescence, 4 h; normalised: neutral wells 0, clomiphene wells 100; 0.2% of 360,000 active; lysis activity, % at 15 µM;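 active = mean lysis activity across replicates of at least 80%, whatever share of replicates individually reach that level; inactive = mean lysis activity below 80%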
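Material: C. neoformans cells | Amount: Yeast cell density of 5 × 10^6 cells/mL | Medium: Fresh YPD growth medium | Dosing: Single dose | Times: Static 4 h at 37 °C with compound, 1 h detection | Detection: AK luminescence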
Starred values were filed as active, the others as inactive.

`COc1ccc(NC(=O)Nc2ccc3c(c2)C(=O)N([C@@H](C)CO)C[C@@H](C)[C@H](CN(C)C(=O)Nc2cccc4ccccc24)OCCCC[C@H](C)O3)cc1` gave SIRT5 block 20*, Ecoli rRNA inh 4, S100A4 inh HTS 12, C2C12 statin -5, PGC1a acetyl inh -7 and Cneo AK release 2.
Screening O=C(Cc1ccccc1F)Nc1cccc(S(=O)(=O)N2CCOCC2)c1 returned SIRT5 block 17*, Ecoli rRNA inh -4, S100A4 inh HTS -7 and PGC1a acetyl inh 2.
Screening CC(=O)Nc1ccc(C(=O)Nc2cccc(S(=O)(=O)N(C)c3ccccc3)c2)cc1 returned SIRT5 block -2, Ecoli rRNA inh -25, S100A4 inh HTS 0, C2C12 statin -13, PGC1a acetyl inh 9 and Cneo AK release -3.
For COc1ccc(S(=O)(=O)N(C)C[C@@H]2OCCCC[C@H](C)Oc3ccc(NC(=O)C4CCCCC4)cc3C(=O)N([C@H](C)CO)C[C@H]2C)cc1 the results were SIRT5 block 6, Ecoli rRNA inh -1, S100A4 inh HTS -2, PGC1a acetyl inh 2 and Cneo AK release -2.
`COc1ccc(CN2CN(S(=O)(=O)c3cccs3)c3nc4ccccc4nc32)cc1` gave SIRT5 block -3, Ecoli rRNA inh -42*, S100A4 inh HTS -3 and PGC1a acetyl inh -4.
Screening C[C@@H]1CN([C@@H](C)CO)C(=O)c2cccc(NS(C)(=O)=O)c2O[C@H]1CN(C)S(=O)(=O)c1ccc(F)cc1 returned Ecoli rRNA inh 3 and PGC1a acetyl inh 5.
`CC(NC(=O)c1ccc(OC2CCN(C(=O)c3cccnc3)CC2)cc1)C1CC1` (stereo not drawn) gave SIRT5 block 2, Ecoli rRNA inh 12, S100A4 inh HTS -2, C2C12 statin 1, PGC1a acetyl inh -14 and Cneo AK release 1.
`CC1C=NC(S(=O)(=O)N2CC[C@@H]3[C@@H](CO)N(C)c4ccc(-c5ccccc5)cc4[C@@H]32)=N1` (stereo partly drawn) gave SIRT5 block 1, Ecoli rRNA inh -3, S100A4 inh HTS 1, C2C12 statin 24, PGC1a acetyl inh 4 and Cneo AK release 55.
`Cc1noc(C)c1S(=O)(=O)Nc1ccc2c(c1)C(=O)N([C@H](C)CO)C[C@H](C)[C@H](CN(C)C(=O)c1ccccc1)OCCCC[C@H](C)O2` gave SIRT5 block 7, Ecoli rRNA inh -3, S100A4 inh HTS -7, PGC1a acetyl inh 19 and Cneo AK release -11.
Screening Cc1ccc2nc(/C(C#N)=C/c3ccc(O)c(O)c3)[nH]c2c1 returned SIRT5 block 20*, Ecoli rRNA inh 7, S100A4 inh HTS -9, C2C12 statin 4, PGC1a acetyl inh -6 and Cneo AK release -1.
`C[C@@H]1CCCCO[C@@H](CN(C)C(=O)c2ccncc2)[C@@H](C)CN([C@@H](C)CO)C(=O)c2cc(NC(=O)c3ccccc3)ccc2O1` gave Ecoli rRNA inh 8.
For CC1=NN(C(C#N)c2ccccc2O)C(C)(C)C1 (stereo not drawn) the results were SIRT5 block -4, Ecoli rRNA inh 20, S100A4 inh HTS -6 and PGC1a acetyl inh -1.
`O=C(Nc1ccc2c(c1)OCO2)N[C@H]1CC[C@@H](CC(=O)N2CCN(c3ccccc3)CC2)O[C@@H]1CO` gave SIRT5 block 0, Ecoli rRNA inh -4, S100A4 inh HTS 8, C2C12 statin 35, PGC1a acetyl inh 9 and Cneo AK release -7.
Screening Cc1ccc(-n2ncc3c(SCc4ccccn4)ncnc32)c(C)c1 returned SIRT5 block -2, Ecoli rRNA inh -16* and S100A4 inh HTS -4.
`Cc1ccc(NS(=O)(=O)c2ccc(-n3cccn3)cc2)cc1Cl` gave SIRT5 block -4, Ecoli rRNA inh 13, S100A4 inh HTS 1, C2C12 statin 41, PGC1a acetyl inh -2 and Cneo AK release -1.
`CCCCCCCCCCCCCCCCCCNc1ccn(C2OC(COP(=O)(O)OCC3OC(n4cc(F)c(=O)[nH]c4=O)CC3O)C(O)C2O)c(=O)n1` (stereo not drawn) gave SIRT5 block 35*, Ecoli rRNA inh 6 and S100A4 inh HTS -9.
Screening COc1ccc(CN(C)C[C@H]2Oc3ccc(NC(=O)Cn4cnnn4)cc3C(=O)N([C@@H](C)CO)C[C@H]2C)cc1 returned SIRT5 block 0, Ecoli rRNA inh 3, S100A4 inh HTS -1, C2C12 statin -16, PGC1a acetyl inh -2 and Cneo AK release 0.
For CCn1nc(C(=O)OCc2cccc(S(=O)(=O)N(C)C)c2)c2ccccc2c1=O the results were SIRT5 block -4, Ecoli rRNA inh -25* and S100A4 inh HTS 3.
For C[C@H](CO)N1C[C@H](C)[C@H](CN(C)C(=O)c2ccccc2)OCCCC[C@H](C)Oc2ccc(NS(=O)(=O)c3ccccc3)cc2C1=O the results were SIRT5 block 2, Ecoli rRNA inh -2, S100A4 inh HTS 15, PGC1a acetyl inh -4 and Cneo AK release -5.
Screening C[C@@H]1CN([C@@H](C)CO)C(=O)c2ccccc2-c2ccccc2CO[C@H]1CN(C)S(=O)(=O)c1ccc(C#N)cc1 returned SIRT5 block 0, Ecoli rRNA inh -1, S100A4 inh HTS 3, PGC1a acetyl inh 2 and Cneo AK release -1.
